Measurements: ChEMBL document CHEMBL3739266, “Synthesis and pharmacological evaluation of some new fluorine containing hydroxypyrazolines as potential anticancer and antioxidant agents” (Eur J Med Chem, 2015)
Converted amounts (≈) assume the structure as drawn.

Assays:
[1] = Antioxidant activity assessed as DPPH free radical scavenging activity at 50 ug/ml after 30 mins by spectrophotometric assay; format: physicochemical; settings: 0.5 h
Outline: (§1)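 Test samples at 25, 50 and 100 μg/mL in methanol, 1 mL added to 4 mL of 0.004% (w/v) methanolic DPPH. Scavenging expressed as percent inhibition relative to a control with all reagents except test compound. Ascorbic acid served as reference antioxidant.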

[2] = Antioxidant activity assessed as DPPH free radical scavenging activity after 30 mins by spectrophotometric assay; format: physicochemical; outline: as §1
[3] = Antioxidant activity assessed as DPPH free radical scavenging activity at 25 ug/ml after 30 mins by spectrophotometric assay; format: physicochemical; settings: 0.5 h; outline: as §1
[4] = Antioxidant activity assessed as DPPH free radical scavenging activity at 100 ug/ml after 30 mins by spectrophotometric assay; format: physicochemical; settings: 0.5 h; outline: as §1
Vero = experiment: Cytotoxicity against African green monkey Vero cells assessed as growth inhibition after 48 hrs by MTT assay; format: cell-based; settings: Chlorocebus sabaeus
Outline: (§2)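 MTT colorimetric assay in 96-well plates. Cells exposed to compounds for 48 h, then tetrazolium reduction to formazan was read as absorbance. IC50 taken from plotted dose–response curves. Values are mean ± SD of three independent experiments. Doxorubicin served as positive control.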

MDA-MB-231 = experiment: Cytotoxicity against human MDA-MB-231 cells assessed as growth inhibition after 48 hrs by MTT assay; format: functional, cell-based; settings: MDA-MB-231, 48 h; outline: as §2

SMILES	inhibition (INH) [1]	IC50 [2]	inhibition (INH) [3]	inhibition (INH) [4]	IC50 (Vero)	IC50 (MDA-MB-231)
O=C1O[C@H]([C@@H](O)CO)C(O)=C1O [ASCORBIC ACID]	83.52%	15.17 µg/mL (≈ 86.1 µM)	82.39%	87.22%		
COc1cccc2c1C(=O)c1c(O)c3c(c(O)c1C2=O)C[C@@](O)(C(=O)CO)C[C@@H]3O[C@H]1C[C@H](N)[C@H](O)[C@H](C)O1 [DOXORUBICIN]					> 100000 nM	910 nM
